# Compound activity from PubChem.
# PKA-R2B act = PKA-R2B complex activation; P22694+P31323; PKA-R2B holoenzyme dissociation, Cy5-IP20 fluorescence polarization; R2B truncated from residue 108, S112A mutant; 0% DMSO only, 100% 113 µM cGMP; activation, % at 11.4 µM; hit rate 0.079% among 340,000; AID 504700;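 active means activation above a cutoff set at the mean over all compounds plus 3 SD, cut at about 18% in these data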;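 further: higher means more holoenzyme dissociation and a rise in polarization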
# PKA-R1A act = PKA-R1A complex activation. P00514+P68181. PKA-R1A dissociation, Cy5-IP20 fluorescence polarization; scaled: DMSO 0%, 113 µM cGMP 100%. activation, % at 11.4 µM. hit rate 0.083% among 340,000;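 active means percent activation above the mean of all tested compounds plus 3 SD, cut at about 19% in these data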;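 further: higher means more PKAc released from R1A so a rise in polarization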
# aDG glyco up = increases alpha dystroglycan glycosylation; activation, % at 10 µM; hit rate 0.22% among 360,000; Pro5-aDG cells, alpha-DG glycosylation AlphaScreen (IIH6); 0% Pro5, 100% B10-LARGE cell signal; AID 624168;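 active means activation of at least 8% versus controls, or a plate z-score of at least 8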;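 further: Pro5 are CHO cells carrying HIG-tagged alpha-DG that lacks glycosylation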
# Fh CTSL1 inh = blocks F. hepatica cathepsin L1 in PFM18AAP counter-screen. hit rate 0.49% among 300,000. recombinant F. hepatica cathepsin L1, Z-Leu-Arg-MCA fluorescence. inhibition, % at 5.96 µM;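 active means inhibition above the mean of all tested compounds plus 3 SD, set per screening campaign, cut at about 17% in these data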
# UCH37 DUB inh = blocks the human deubiquitinase UCH37 | hit rate 0.33% among 330,000 | Q9Y5K5 | inhibition, % (test concentration not listed) | purified proteasome/UCH37, Ub-AMC cleavage fluorescence | AID 588478;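 active means mean inhibition over replicate wells above about 20%, limit read from the data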
# Target sequence (Q9Y5K5 whole entry, looked up): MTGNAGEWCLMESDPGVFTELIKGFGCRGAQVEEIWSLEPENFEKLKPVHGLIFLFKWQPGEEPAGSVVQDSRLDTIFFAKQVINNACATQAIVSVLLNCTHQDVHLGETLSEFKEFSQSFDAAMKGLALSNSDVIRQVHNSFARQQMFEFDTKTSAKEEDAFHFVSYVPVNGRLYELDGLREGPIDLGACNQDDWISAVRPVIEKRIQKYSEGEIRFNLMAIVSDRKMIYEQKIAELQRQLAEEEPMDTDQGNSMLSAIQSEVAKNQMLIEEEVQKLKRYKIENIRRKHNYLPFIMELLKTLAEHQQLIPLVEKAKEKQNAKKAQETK
#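 Assay system: Proteasome-bound UCH37. Buffer or medium: pH 7.4 Tris-HCl (50 mM) with ovalbumin, ATP-MgCl2, DTT. Incubation: 30 min preincubation with enzyme, 25 min cleavage at room temperature. Measured by: fluorescence, ex 355 nm, em 460 nm. Read-out basis: percent inhibition. Control set: wells without proteasome as full block, compound-free enzyme plus substrate as uninhibited.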
# aDG conf = alpha-DG glycosylation activation, confirmation; activation, % at 10 µM (by protocol); Pro5-aDG cells, IIH6 AlphaLISA; scaled to LARGE-overexpressing B10 cells as 100%; shares compounds with aDG glyco up; AID 651671; hit rate 17% among 600;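 active means activation of at least 7% in one or more replicates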;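 further: cells exposed to compound for two days before detection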
# A number is an active result; . = inactive; / = no result given. Sampled rows, rich in hits. Any-hit rate of the full collection: about 0.94%.
SMILES,PKA-R2B act,PKA-R1A act,aDG glyco up,Fh CTSL1 inh,UCH37 DUB inh,aDG conf
COc1ccc(CCCC(=O)NN=Cc2ccc(C)cc2)cc1,/,/,/,/,.,/
CC1(NC(=O)Nc2cc([N+](=O)[O-])ccc2O)CCS(=O)(=O)C1 (centres undefined),.,.,6.9,/,.,.
CS(=O)(=O)c1ccc(Nc2nc(C(N)Cc3ccc(Cl)cc3)cs2)cc1 (centres undefined),/,/,24,/,/,11
O=C(c1cc(COc2c(F)cccc2F)on1)N1CCC(c2ccccc2F)C1 (centres undefined),.,.,.,.,.,/
COC(=O)[C@]12CCCCC=C1N(Cc1cccc3ccccc13)C(=O)[C@H](CC(=O)NCCC(C)C)C2,/,/,5.6,/,/,.
COc1ccc(-n2c(=O)c3ccccc3n(Cc3ccccc3F)c2=O)cc1OC,.,.,1.8,.,.,.
Cc1cccc(OCC(=O)NN=C/C=C/c2ccco2)c1,/,/,/,/,.,/
Cc1ccc(C(=O)NN=Cc2ccc[nH]2)cn1,/,/,/,/,.,/
CCCC(=O)c1ccc(N2CCN(C(=O)c3ccccc3)CC2)c(F)c1,.,.,.,.,.,/
Cc1nn(C)c(C)c1/C=C/C(=O)c1ccc(Cl)cc1Cl,.,.,8.4,.,.,.
NC(=S)NN=Cc1coc2c(ccc3ccccc32)c1=O,/,/,/,/,.,/
CCN1CCCC1CNC(=O)c1ccc2c(c1)N(Cc1cccc(Cl)c1)C(=O)c1ccccc1S2(=O)=O (centres undefined),.,.,.,.,.,/
Cc1c(O)ccc(NS(=O)(=O)c2ccccc2)c1C,.,.,.,.,/,/
Cc1nc2ccc3nc(NC(=O)c4ccc5c(c4)OCCO5)sc3c2s1,.,.,7.7,.,.,.
NC(=S)N/N=C/c1coc2c(ccc3ccccc32)c1=O,.,.,9.0,.,/,.
COc1ccccc1Cc1c(-c2ccc(C#N)cc2)nc2c3ccccc3ccn12,/,/,8.9,/,/,.
O=C(CSc1nnc(NC(=O)c2ccco2)s1)Nc1ccccc1Br,.,.,2.2,.,.,.
O=C(/C=C/c1ccco1)Nc1ccc(-c2nc3ccccc3[nH]2)cc1,.,.,5.0,.,.,.
COc1ccc(NC(=O)CCC(=O)NN=Cc2ccc([N+](=O)[O-])s2)cc1,/,/,/,/,.,/
CCOC(=O)c1ccc(NC(=S)N2CCC(C(N)=O)CC2)cc1,.,.,.,.,/,/
Cc1cc(CNC(=O)COc2cc(F)ccc2[N+](=O)[O-])c2ccccc2n1,.,.,8.2,.,.,.
COc1ccc(C=NNC(=O)c2cnccn2)cc1O,/,/,/,/,.,/
Cc1cc(NC(=O)CSc2c3c(nc4ccccc24)CCC3)no1,.,.,8.2,.,.,.
O=C(/C=C/c1ccc2c(c1)OCO2)N1CCN(c2ccc(Cl)cc2)CC1,.,.,15,.,.,.
Cn1cc(C(CC(=O)O)C(=O)O)c2ccccc21 (centres undefined),.,.,.,.,.,/
SMILES,PKA-R2B act,PKA-R1A act,aDG glyco up,Fh CTSL1 inh,UCH37 DUB inh,aDG conf
COc1cc([N+](=O)[O-])ccc1NC(=O)NCC1CCN(Cc2ccc(Cl)cc2)CC1,.,.,3.3,.,.,.
CCC1CCCCN1CCCNC(=O)c1cn(CC)c2ccc(S(=O)(=O)N3CCc4ccccc4C3)cc2c1=O (centres undefined),.,.,9.1,.,.,.
Cc1ccc(N(CC(=O)NC(C)c2ccccc2)S(=O)(=O)c2c(C)n[nH]c2C)cc1 (centres undefined),.,.,5.6,.,.,.
COc1cccc(C=NNC(=O)c2[nH]c(C)c(C(=O)NN=Cc3cccc(OC)c3O)c2C)c1O,/,/,/,/,.,/
CCC(C(=O)NCc1ccco1)N(C(=O)CNS(=O)(=O)c1ccc(F)cc1)c1ccccc1F (centres undefined),.,.,3.5,.,.,.
COc1cccc(CN(C)C(=O)c2cccc(S(=O)(=O)N3CCN(c4ccc(F)cc4)CC3)c2)c1OC,.,.,3.5,.,.,.
CC12CCC(C(=O)NN=Cc3ccc(O)cc3)(OC1=O)C2(C)C (centres undefined),/,/,/,/,.,/
CC(CCc1oc2ccc(Cl)cc2c1-c1ccc(C)o1)=NO,/,/,/,/,.,/
COc1ccc(Br)cc1C(=O)NCc1cccnc1,.,.,.,.,.,/
